In test [1] the test system is PC-3. Briefly: Cell cycle arrest in human PC-3 cells assessed as up regulation of CDKN1A gene expression at 0.24 uM measured after 3 hrs by qPCR analysis. It counts as functional, cell-based. (Real-time PCR tracks product formation cycle by cycle.)
Test [2] deals with PC-3. The test is described as follows: Induction of morphological changes in human PC-3 cells assessed as cell rounding at 0.24 uM measured after 24 hrs in presence of antioxidant N-acetyl-L-cysteine by phase contrast microscopy. It is filed as functional, cell-based. The procedure, abridged:
(§1)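 PC3 cells were seeded at 1×10^5 per well in 6-well plates and treated after 24 h, with or without 1 mM N-acetyl-L-cysteine. The same observation field was imaged by phase contrast microscopy at 1, 2, 3, 4 and 24 h. DMSO vehicle served as control.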

Test [3] relates to PC-3. Briefly: Induction of ROS generation in human PC-3 cells at 0.24 uM measured after 30 mins by CellROX reagent based flow cytometry. It counts as functional, cell-based. A digest of the protocol:
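PC3 seeded 1×10^5 per well in 6-well plates, after 24 h treated together with CellROX green (5 μM final) for 30 min at 37 °C; 0.1% DMSO negative control, 1 mM H2O2 positive control. Cells collected and CellROX-positive fraction measured by flow cytometry.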
On the technique in general: A flow cytometer gives signals particle by particle.

In test [4] the test system is PC-3. Briefly: Induction of morphological changes in human PC-3 cells assessed as cell rounding at 0.24 uM measured after 24 hrs by phase contrast microscopy. It counts as functional, cell-based. A digest of the protocol:
as §1

Test [5] concerns PC-3. Briefly: Induction of apoptosis in human PC-3 cells assessed as effect on BAX gene expression at 0.24 uM measured after 3 hrs by qPCR analysis. It counts as functional, cell-based. A digest of the protocol:
(§2)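 Seeded 1×10^5 cells per well in 6-well plates; PC3 treated 3 h. Total RNA extracted, qPCR; each target normalized to reference gene (β-actin) by efficiency-corrected ΔΔCt (Pfaffl) against a control calibrator sample, efficiencies from amplification profiles. Mean ± SEM of four independent experiments.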

In test [6] the test system is PC-3. Briefly: Cell cycle arrest in human PC-3 cells assessed as down regulation of cyclin D1 expression at 0.24 uM measured after 3 hrs by Western blot analysis. It is filed as functional, cell-based. The procedure, abridged:
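Western blot: PC3 seeded 1×10^7 per 100 mm dish, treated 3 h or 6 h, lysed in RIPA with protease/phosphatase inhibitors; 50 μg protein on 12% SDS-PAGE, PVDF transfer, 5% milk block, anti-cyclin D1 (1:1000) overnight at 4 °C, HRP anti-rabbit secondary, β-actin loading control, ECL detection and band densitometry; two independent experiments.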
In general terms: In western blotting, separated proteins are transferred to a membrane and probed.

The test system of test [7] is PC-3. The test is described as follows: Induction of DNA damage in human PC-3 cells assessed as increase in phosphorylated gamma-H2AX expression at 0.24 uM measured after 6 hrs by DAPI staining based confocal laser scanning microscopy. It is filed as functional, cell-based. A digest of the protocol: (§3)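 γ-H2AX immunostaining: PC3 on coverslips (1×10^5 cells), serum-starved 18 h, then treated (methods state 1 h; legend states 6 h); fixed 3.7% formaldehyde, permeabilized 0.25% Triton X-100, blocked 3% albumin, anti-phospho-H2A.X Ser139 (1:500) then Alexa Fluor 488 secondary, DAPI nuclei; confocal, 500 cells per slide, three experiments; UVC 20 min positive control.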

The test system of test [8] is PC-3. The test is described as follows: Induction of ROS generation in human PC-3 cells at 0.24 uM measured after 30 mins by CellROX reagent based confocal microscopy. It counts as functional, cell-based. A digest of the protocol: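 Confocal ROS imaging of PC3: cells loaded with 2.5 μM CellROX green plus 0.5 μM MitoTracker Red for 30 min at 37 °C, washed three times in PBS, imaged immediately; DMSO vehicle and H2O2 controls.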

The subject of test [9] is PC-3. Briefly: Induction of morphological changes in human PC-3 cells assessed as reduction in cell density at 0.24 uM measured after 24 hrs in presence of antioxidant N-acetyl-L-cysteine by phase contrast microscopy. It counts as functional, cell-based. A digest of the protocol:
as §1

Test [10] deals with PC-3. Briefly: Cell cycle arrest in human PC-3 cells assessed as accumulation of cells at sub-G1 phase at 0.24 uM measured after 3 hrs by propidium iodide staining based flow cytometry (reference value: 0.75 +/- 0.21%). It is filed as functional. The procedure, abridged:
(§4)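 PC3 cells seeded 1×10^5 per well in 6-well plates, exposed 3 h, with or without 1 mM N-acetyl-L-cysteine pretreatment; vehicle 0.1% DMSO. Harvested with trypsin-EDTA, fixed in 75% ethanol in PBS at 4 °C for 30 min, stained 1 h with RNase (1.5 mg mL^-1) and propidium iodide (90 μg mL^-1); DNA content by flow cytometry. Phase fractions compared with control by ANOVA/Tukey.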

The subject of test [11] is PC-3. Briefly: Cytotoxicity against human PC-3 cells assessed as reduction in cell viability at 0.05 uM measured after 24 hrs in presence of antioxidant N-acetyl-L-cysteine by SRB assay. It is filed as functional, cell-based. A digest of the protocol: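 SRB assay: PC3 seeded 1×10^4 per well, after 24 h exposed 24 h at 37 °C, 5% CO2 with or without 1 mM N-acetyl-L-cysteine; vehicle 0.1% DMSO. Fixed with 15% TCA at 4 °C for 1 h, dried, stained 0.4% sulforhodamine B, dye solubilized in 10 mM Tris, absorbance 540 nm; ANOVA/Tukey.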

Test [12] relates to PC-3. The test is described as follows: Induction of DNA damage in human PC-3 cells assessed as increase in phosphorylated gamma-H2AX expression at 0.05 uM measured after 6 hrs by DAPI staining based confocal laser scanning microscopy. It counts as functional, cell-based. The procedure, abridged: as §3
Test [13] concerns PC-3. The test is described as follows: Induction of apoptosis in human PC-3 cells assessed as necrotic cells at 0.05 uM measured after 6 hrs by Alexa Fluor 488-annexin V/propidium iodide staining based flow cytometry (reference value: 1.28%). It is filed as functional.
The subject of test [14] is PC-3. Briefly: Cell cycle arrest in human PC-3 cells assessed as reduction in cell accumulation at S phase in presence of antioxidant N-acetyl-L-cysteine at 0.05 uM measured after 3 hrs by propidium iodide staining based flow cytometry. It is filed as functional. The procedure, abridged: as §4
For test [15], the system named is PC-3. Briefly: Induction of apoptosis in human PC-3 cells assessed as late apoptotic cells at 0.05 uM measured after 6 hrs by Alexa Fluor 488-annexin V/propidium iodide staining based flow cytometry (reference value: 3.37%). It counts as functional.
The test system of test [16] is PC-3. The test is described as follows: Induction of apoptosis in human PC-3 cells assessed as effect on BCL2 gene expression at 0.05 uM measured after 3 hrs by qPCR analysis. It is filed as functional, cell-based. A digest of the protocol:
as §2

The test system of test [17] is PC-3. Briefly: Cell cycle arrest in human PC-3 cells assessed as down regulation of c-Myc gene expression at 0.05 uM measured after 3 hrs by qPCR analysis. It is filed as functional, cell-based. A digest of the protocol: as §2
In test [18] the test system is PC-3. The test is described as follows: Cell cycle arrest in human PC-3 cells assessed as increase in cell accumulation at G2/M phase at 0.05 uM measured after 3 hrs by propidium iodide staining based flow cytometry. It counts as functional. The procedure, abridged:
as §4

Test [19] has as its system PC-3. Briefly: Cell cycle arrest in human PC-3 cells assessed as reduction in cell accumulation at S phase at 0.05 uM measured after 3 hrs by propidium iodide staining based flow cytometry. It is filed as functional. A digest of the protocol:
as §4

The test system of test [20] is PC-3. Briefly: Induction of morphological changes in human PC-3 cells assessed as cell rounding at 0.05 uM measured after 24 hrs in presence of antioxidant N-acetyl-L-cysteine by phase contrast microscopy. It is filed as functional, cell-based. The procedure, abridged:
as §1

The subject of test [21] is PC-3. The test is described as follows: Induction of apoptosis in human PC-3 cells assessed as effect on BAX gene expression at 0.05 uM measured after 3 hrs by qPCR analysis. It counts as functional, cell-based. The procedure, abridged:
as §2

For test [22], the system named is PC-3. The test is described as follows: Cytotoxicity against human PC-3 cells assessed as cell growth inhibition at 0.05 uM measured after 48 hrs by CCK-8 assay relative to control. It is filed as functional. Conditions: read-out: GI. The procedure, abridged: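 PC3 at 1×10^4 cells per well attached 24 h, pretreated 1 h with carboxy-PTIO (0, 0.50, 3.13, 6.25, 12.50, 25, 50 μM), then compound added for 48 h; washed three times with PBS, growth read by CCK-8 as percent inhibition versus control cells; two experiments in triplicate.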

Results on 2 compounds are retold here after ChEMBL document CHEMBL6134784, “Furoxan-piplartine hybrids as effective NO donors and ROS inducers in PC3 cancer cells: design, synthesis, and biological evaluation” (RSC Med Chem, 2024).

Active and inactive are the calls of the source. The rule behind the calls is not given here.

In the case of `COc1cc(/C=C/C(=O)N2CCC=CC2=O)cc(OC)c1OCCCOc1no[n+]([O-])c1S(=O)(=O)c1ccccc1`, the outcome in [1], in test [3], in [4], in test [6], in test [7] and in [8] was Active. Further, the result in test [2], in test [5] and in test [9] was inactive. The Activity in [10] was found to be 7.6%.
In the case of `COc1cc(/C=C/C(=O)N2CCC=CC2=O)cc(OC)c1OCCCCCCCCCCCCOc1no[n+]([O-])c1S(=O)(=O)c1ccccc1`, the outcome in test [11], in test [16], in [20] and in test [21] was inactive. Further, the outcome in test [12], in test [14], in test [17], in [18] and in [19] was Active. Besides, the Activity in test [13] came to 0.87%; in [15], 81.12%. Moreover, the inhibition of growth at 0.05 µM in test [22] was 65%.
